Only some compounds are listed: those with a hit (about 2.4% of all), similar ones and a draw of the others.
SR-BI uptake up: activators of SR-BI mediated DiI-HDL uptake, primary screen, ldlA[mSR-BI] CHO cells, DiI fluorescence. 0.096% of 320,000 active. activation, % at 12.5 µM. 3 h; 100 = double the neutral-control signal;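 active = mean replicate activation of at least 60% and every replicate at or above 60%; inconclusive = mean or all-replicate condition met, but not both; inactive = mean below 60% and not all replicates reaching 60%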
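Material: SR-BI-overexpressing, LDLR-lacking CHO cells | Dosing: Single compound concentration, delivered by pin transfer | Probe or stimulus: Labelled HDL, 10 µg/mL | Signal: Bottom-read cell fluorescence after medium removal, ex 550/em 595 nm | Schedule: 3 h, 37 °C | Evaluation: HDL uptake via cellular fluorescence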
MIN6 prolif: inducers of MIN6 beta-cell proliferation, primary screen, ATP luminescence, uHTS. MIN6 cells proliferation, ATPlite luminescence, 48 h; cells starved in 0.2% serum; 100% = growth in 10% serum. proliferation, % at 10 µM. 0.29% of 330,000 active;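 active = compounds whose signal lies at least 3.5 SD above the mean of all wells on their plate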
Insulin prom up: insulin promoter activators in MIN6 cells, imaging, high-content screening, mouse beta cells. z-score at 5 µM. 0.3% of 190,000 active. MIN6 insulin promoter-GFP reporter; stronger effect = higher value;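 active = z-score above 3 at 5 µM with at least 500 cells counted in the well; inconclusive = wells under 500 cells, flagged as cytotoxic or low count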
SR-BI HDL uptake: inhibitors of SR-BI mediated HDL lipid uptake, primary screen, ldlA[mSR-BI] cells, fluorescence, single point. ldlA[mSR-BI] CHO cells, DiI-HDL uptake fluorescence, 3 h. AID 488896, 2010. 0.96% of 320,000 active. inhibition, % at 12.5 µM;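 active = mean replicate inhibition of at least 70% and a set share of replicates each scoring 70 or more; inconclusive = meets just one of the two criteria; inactive = fails both criteria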
HTR2A ag: mouse Htr2a agonists via beta-arrestin recruitment, primary screen, cell-based, luminescence. 5-hydroxytryptamine receptor 2A (Mus musculus), P35363. CHO-K1 mHTR2A beta-arrestin complementation; percent of 30 µM serotonin response. activation, % at 7.6 µM. 0.66% of 360,000 active. AID 624169, 2012;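 active = activation above a run cutoff, the mean activation of all tested compounds plus 3 SD, cut at about 14% in these data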
Target sequence (P35363 whole entry, looked up): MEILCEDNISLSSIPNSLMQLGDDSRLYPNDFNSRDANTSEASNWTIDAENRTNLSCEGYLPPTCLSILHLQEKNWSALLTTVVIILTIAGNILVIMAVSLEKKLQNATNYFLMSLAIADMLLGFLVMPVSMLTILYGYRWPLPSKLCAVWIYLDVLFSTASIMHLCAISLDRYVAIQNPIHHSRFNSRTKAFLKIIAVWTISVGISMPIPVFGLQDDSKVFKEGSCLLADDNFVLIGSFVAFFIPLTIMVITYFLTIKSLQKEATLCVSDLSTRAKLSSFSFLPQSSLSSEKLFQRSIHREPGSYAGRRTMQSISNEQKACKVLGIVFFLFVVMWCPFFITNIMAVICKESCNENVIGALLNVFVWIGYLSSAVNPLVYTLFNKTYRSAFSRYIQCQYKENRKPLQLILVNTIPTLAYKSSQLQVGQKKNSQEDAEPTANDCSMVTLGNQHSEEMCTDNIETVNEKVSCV
Calb FLC: C. albicans growth inhibition with fluconazole, primary screen, CaCi-2 strain, Alamar Blue fluorescence; C. albicans CaCi-2 + fluconazole, 48 h; growth inhibition, % (no concentration beside the values); 0.57% of 300,000 active; AID 1979, 2009;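 active = growth inhibition above about 58% in most replicates, limit read from the data, passing the limit was not always enough; inconclusive = exactly half the replicates above a set limit; inactive = most replicates below a set limit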;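 also: all wells also contain fluconazole at 8 µg/ml as a sub-toxic cotreatment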
MOR ag counter: OPRM1 agonists via beta-arrestin recruitment, confirmation, counter-screen for mouse HTR2A agonist project, cell-based, luminescence, single concentration; U2OS OPRM1 beta-arrestin PathHunter; DMSO 0%, DAMGO 9.3 µM 100%; 5.3% of 2,300 active; shares compounds with HTR2A ag; activation, % at 9.3 µM;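 active = mean activation above the mean of DMSO-only wells plus 3 SD, cut at about 0.5% in these data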
m5-HT2A ag conf: mouse HTR2A agonists, beta-arrestin recruitment, confirmation, cell-based, luminescence, CHO-K1 PathHunter, triplicate | shares compounds with HTR2A ag | DMSO 0%, 30 µM serotonin 100% | activation, % at 7.6 µM | 19% of 2,300 active | AID 624381, 2012;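 active = mean activation across triplicates above the hit threshold derived in the original primary screen, cut at about 15% in these data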
A number is an active result; n = inactive; u = inconclusive; x = no result given.

SMILES	SR-BI uptake up	MIN6 prolif	Insulin prom up	SR-BI HDL uptake	HTR2A ag	Calb FLC	MOR ag counter	m5-HT2A ag conf
CCC(C(=O)O)n1cnc2scc(-c3ccc(C)c(C)c3)c2c1=O (stereo not given)	n	n	x	n	24.1	n	n	n
O=[N+]([O-])c1c(Nc2ccccc2)ccc2nonc12	n	n	n	n	23.1	n	n	n
CN1CCC(N(C)C(=O)COc2ccccc2-c2ccccc2)CC1	x	n	n	x	18	n	n	n
CC(C)NC(=O)Cn1cnc2c1c(=O)n(C)c(=O)n2C	n	n	n	n	n	n	x	x
COc1cc(C(=O)NCC2CCCCC2)ccc1OCc1c(C)noc1C	n	n	x	n	n	x	x	x
CN(Cc1ccccc1)C(=O)COC(=O)c1cc(NS(=O)(=O)c2cccs2)ccc1O	n	n	n	n	21.0	n	n	n
OCCN1CCN(c2nc(-c3ccccc3O)nc3ccccc23)CC1	n	n	x	n	n	n	x	x
CCCCSc1nnc(C)c(=O)[nH]1	n	n	n	n	n	n	x	x
Cc1nc2sc(C(c3ccco3)N3CC(C)OC(C)C3)c(O)n2n1 (stereo not given)	n	n	n	n	23	n	n	n
O=C(Nc1ccc(F)cc1F)c1ccc2ncsc2c1	n	n	x	n	n	n	x	x
COc1ccc(OC)c(CN2C(=O)CN(S(C)(=O)=O)CC2(C)C(=O)Nc2c(C)cccc2C)c1 (stereo not given)	x	x	x	x	n	x	x	x
Cc1ccc(CNC(=O)CSc2nc3ccccc3c3nc(C)nn23)cc1	x	x	n	x	x	x	x	x
Cc1nn(-c2ccccc2)c(N2CCCC2)c1/C=N/NC(=O)c1cc(-c2ccccn2)nc2ccccc12	n	n	n	n	15	n	n	n
COc1ccc(C(=O)N/N=C/C(=O)c2ccccc2)cc1	n	n	x	n	n	n	x	x
CSc1nnc(-c2cccc(NC(=S)NN)c2)o1	n	n	n	n	27	u	n	n
Brc1ccc(CN2CCN(c3ccccn3)CC2)s1	n	n	n	n	29.5	n	n	98.1
Cc1cccc(N2CCN(C(=S)Nc3ccc4nc(N5CCOCC5)cc(C)c4c3)CC2C)c1 (stereo not given)	n	n	n	n	16	n	n	n
CC(=O)Nc1cc(NC(C)=O)cc(C(=O)OCC(=O)c2ccc3c(c2)NC(=O)CO3)c1	n	n	x	n	19.6	n	n	n
Cc1cccc(-c2nnc(SCC(=O)Nc3cc(C)on3)n2C)c1	n	n	x	n	17.8	n	n	n
N#Cc1ccsc1NC(=O)c1cnccn1	x	n	x	n	n	n	x	x
CCCNC(=O)C1(C)CCCN(Cc2ccc(C(=O)OCC)o2)C1 (stereo not given)	x	x	x	x	n	x	x	x
Cc1no[n+]([O-])c1COc1ccccc1/C=N/n1nnnc1N	n	n	x	n	n	n	x	x
CCCCC1Cc2[nH]c(=S)[nH]c(=O)c2C(c2ccc(Cl)cc2)O1 (stereo not given)	x	x	x	x	n	x	x	x
CCOC(=O)c1sc(NC(=O)CCN2C(=O)c3ccccc3C2=O)c(C(=O)OCC)c1C	n	n	n	n	n	n	x	x
CCOC(=O)[C@H]1[C@H]2COc3ccc(Br)cc3[C@@H]2N2C(=O)CN(Cc3ccco3)C(=O)[C@@]12C	n	n	x	n	n	x	x	x
SMILES	SR-BI uptake up	MIN6 prolif	Insulin prom up	SR-BI HDL uptake	HTR2A ag	Calb FLC	MOR ag counter	m5-HT2A ag conf
Nc1cc(=O)[nH]c(SCC(=O)NCCC2=CCCCC2)n1	n	n	x	n	n	x	x	x
Cc1cc(C(O)c2ncc(-c3ccc(Oc4ccccc4)cc3)[nH]2)ccc1F (stereo not given)	x	x	x	x	21	x	n	n
OC[C@H]1O[C@@H](c2nc3ccc(-c4nc(-c5ccc(Br)cc5)no4)cc3[nH]2)C[C@@H]1O	x	x	x	x	n	x	x	x
O=C(NNc1ccnc2cc(Cl)ccc12)C1CCCCC1	n	n	n	n	n	n	x	x
COc1ccc(-n2ncc3c(=O)n(CC(=O)N(C(C)C)C(C)C)cnc32)cc1	n	n	x	n	36.8	n	n	n
COc1cc(/C=C/C(=O)OCC(=O)NC(C)c2ccccc2)cc(OC)c1OC (stereo not given)	n	n	x	n	15	x	n	n
Oc1ccc(Cl)cc1Sc1cc(Cl)ccc1O	n	x	x	n	n	x	x	x
O=C(O)CCCCCNS(=O)(=O)c1ccc2c3c(cccc13)C(=O)N2	n	n	x	n	15.9	n	n	n
Cc1ccc(C(=O)N/C(=C/c2ccccc2)C(=O)NC(Cc2ccccc2)C(=O)O)cc1 (stereo not given)	n	n	n	n	16	n	n	42
N#CCC(=O)Nc1ccc(C(=O)OCC(=O)c2ccc3c(c2)NC(=O)CO3)cc1	n	n	x	n	25.1	x	n	n
Cc1ccc(SCC(=O)NC(=O)NC(C)C)c(C)c1	x	n	n	x	16	n	n	n
Cc1ccc(-n2nc3c(c2NC(=O)c2ccc4c(c2)OCO4)CS(=O)C3)c(C)c1 (stereo not given)	n	n	x	n	n	n	x	x
COc1c2c(cc3ccc(=O)oc13)CCO2	n	n	x	n	21	n	n	n
CCCSc1ccc([C@@H]2[C@@H]3C(=O)N(C)C(=O)[C@@H]3[C@]3(C(=O)OC)CCCN23)cc1OC	n	n	x	n	n	x	x	x
CC(=O)N1N=C(c2c(-c3ccccc3)c3cc(Br)ccc3[nH]c2=O)CC1c1ccco1 (stereo not given)	n	n	n	n	24.5	n	n	29.5
Cc1noc(C)c1NC(=O)N(C)C[C@H]1Oc2ccc(NC(=O)Nc3ccc4c(c3)OCO4)cc2C(=O)N([C@H](C)CO)C[C@@H]1C	n	n	x	n	n	x	x	x
COc1cccc(C(=O)NCCS(=O)(=O)N2CCC(C)CC2)c1	n	n	x	n	14.4	n	n	n
CCCCC(=O)Nc1cc2nn(-c3ccc(OC)cc3)nc2cc1C	n	n	n	n	15	n	n	n
CC(=C/c1ccccc1)/C=N/Nc1nc(N2CCCCC2)nc(N2CCCCC2)n1	n	n	n	n	n	n	x	x

Compound activity: PubChem, several laboratories
